From article PMC6645658 (ACS Omega, 2017) come the findings set out here.

The data set is described as follows: In vivo rat BBB penetration. In outline:
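Rats were dosed iv, and plasma and brain tissue were sampled at 0.25 h after dosing. Plasma concentration is in ng/mL and brain concentration in ng/g. Kp-unbound was derived using the unbound fractions measured in rat plasma and rat brain tissue, and was used to judge blood-brain barrier penetration.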

Usually Kp stands for the ratio of the level in a tissue or fluid to that in plasma or blood.

The structures appear in SMILES notation.

`COc1ccsc1CNCC[C@@]1(c2ccccn2)CCOC2(CCCC2)C1` [TRV130, [(3-methoxythiophen-2-yl)methyl]({2-[(9R)-9-(pyridine-2yl)-6-oxaspiro-[4,5]decan-9-yl]ethyl})amine]: the concentration at 0.25 h (brain, iv) came to 315 ng/g. The compound further yielded a Kp at 0.25 h (brain/plasma, intravenous) of 0.936.
